Reference: ChEMBL document CHEMBL1135652, “Novel soluble cationic trans-diaminedichloroplatinum(II) complexes that are active against cisplatin resistant ovarian cancer cell lines” (J Med Chem, 2002)
Values joined by “and” are separate entries in the source; they are usually repeats but may differ in a detail not shown here. Equal values may be shown once.

Experiments:
A2780cisR [1] = assay: Resistant factor was measured as […]; type: functional, cell-based
[2] = Resistant factor was measured as IC50 41M/ IC50 41McisR; type: functional
[3] = Resistant factor was measured as IC50 CH1/ IC50 CH1cisR; type: functional
41M [4] = assay: cytotoxicity against 41McisR cells incubated for 24 hr in MTT assay; type: functional, cell-based, Homo sapiens
Procedure, shortened: (§1)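 Cisplatin-sensitive/resistant ovarian cancer line pairs; platinum complexes dissolved in 10 mM NaClO4 in water (1 mg/mL stock, fresh), added to cultures at final 0–200 μM for 24 h. Survival by MTT, absorbance at 520 nm; IC50 (concentration giving 50% cell killing) taken from % survival vs concentration curves. Quadruplicate experiments.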

41M [5] = assay: cytotoxicity against 41M cells incubated for 24 hr in MTT assay.; type: functional, cell-based, Homo sapiens; procedure, shortened: as §1
CH1 [6] = assay: cytotoxicity against CH1cisR cells incubated for 24 hr in MTT assay; type: functional, cell-based, Homo sapiens; procedure, shortened: as §1
A2780cisR [7] = assay: cytotoxicity against A2780cisR cells incubated for 24 hr in MTT assay; type: functional, cell-based, Homo sapiens; procedure, shortened: as §1
A2780 = assay: cytotoxicity against A2780 cells incubated for 24 hr in MTT assay.; type: functional, cell-based, Homo sapiens; procedure, shortened: as §1
CH1 [8] = assay: cytotoxicity against CH1 cells incubated for 24 hr in MTT assay.; type: functional, cell-based, Homo sapiens; procedure, shortened: as §1

| Substance | RF (A2780cisR [1]) | RF [2] | RF [3] | IC50 (41M [4]) | IC50 (41M [5]) | IC50 (CH1 [6]) | IC50 (A2780cisR [7]) | IC50 (A2780) | IC50 (CH1 [8]) |
| --- | --- | --- | --- | --- | --- | --- | --- | --- | --- |
| trans-ptcl2(pip)(pz) [listing 1 of 2 here] | 3.6 | 3.2 | 3.9 |  |  |  |  |  |  |
| trans-ptcl2(picoline)(pz) [listing 1 of 2 here] | 2.4 | 3.3 | 2.6 |  |  |  |  |  |  |
| trans-ptcl2(NH3)(pz) [listing 1 of 2 here] |  | 3 and 2.4 | 2.8 and 2 |  |  |  |  |  |  |
| trans-ptcl2(n-butyl amine)(pz) [listing 1 of 2 here] | 1.8 | 1.5 | 1.1 |  |  |  |  |  |  |
| trans-ptcl2(pip)(pz) [listing 2 of 2 here] |  |  |  | 118 µM | 37 µM | 85 µM | 64 µM | 18 µM | 22 µM |
| trans-ptcl2(n-butyl amine)(pz) [listing 2 of 2 here] |  |  |  | 48 µM | 32 µM | 19 µM | 28 µM | 16 µM | 17 µM |
| TRANSPLATIN |  |  |  | > 200 µM | > 200 µM | > 200 µM | > 200 µM | > 200 µM | > 200 µM |
| trans-ptcl2(IPA)(pz) [listing 1 of 2 here] | 2.1 | 3.2 | 5 |  |  |  |  |  |  |
| trans-ptcl2(IPA)(pz) [listing 2 of 2 here] |  |  |  | 122 µM | 38 µM | 50 µM | 30 µM | 14 µM | 10 µM |
| trans-ptcl2(NH3)(pz) [listing 2 of 2 here] |  |  |  | 155 µM and 112 µM | 52 µM and 46 µM | 34 µM and 56 µM | 44 µM and 25 µM | 5 µM and 10 µM | 12 µM and 28 µM |
| CISPLATIN [listing 1 of 2 here] | 17.3 | 4.1 | 3.8 |  |  |  |  |  |  |
| trans-ptcl2(picoline)(pz) [listing 2 of 2 here] |  |  |  | 147 µM | 45 µM | 42 µM | 24 µM | 10 µM | 16 µM |
| CISPLATIN [listing 2 of 2 here] |  |  |  | 107 µM | 26 µM | 23 µM | 38 µM | 2.2 µM | 6 µM |
